# Assay outcomes deposited in PubChem by several laboratories.
# Most compounds without a hit are left out; they make up all but 1.8% or so of the library.
# CCR6 antagonist – CCR6 (human) receptor antagonism; P51684; hit rate 0.49% among 340,000; CHO-K1 CCR6 PathHunter beta-arrestin, luminescence, CCL20-stimulated; AID 493098; inhibition, % at 20 µM;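 active means compounds whose inhibition of the agonist-driven luminescence signal at 20 µM reaches about 50%, limit read from the data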;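 further: cells stimulated with CCL20 at 14 nM final; plate controls were DMSO with CCL20 for no effect and DMSO without agonist for full effect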
# EBI2 antag – blocks human EBI2 receptor beta-arrestin signaling; P32249; EBI2 beta-arrestin recruitment, luminescence, 7a,25-OHC stimulated; inhibition, % at 5 µM; hit rate 0.81% among 360,000; in the data active means inhibition above about 38%;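 further: enzyme fragment complementation signal reports receptor beta-arrestin coupling in cells; 0% = agonist plus DMSO wells and 100% = wells without agonist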
# Beta2AR agonist – agonists of human beta-2 adrenergic receptor inducing internalization; P07550; Am2.2-beta2AR cells, FAP receptor internalization, flow cytometry; response, % (concentration not given with the values); hit rate 0.43% among 340,000;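 active means response above a set limit, near 3 SD of response in nonfluorescent compounds, cut at about 42% in these data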
# Target sequence (P07550 whole entry, looked up): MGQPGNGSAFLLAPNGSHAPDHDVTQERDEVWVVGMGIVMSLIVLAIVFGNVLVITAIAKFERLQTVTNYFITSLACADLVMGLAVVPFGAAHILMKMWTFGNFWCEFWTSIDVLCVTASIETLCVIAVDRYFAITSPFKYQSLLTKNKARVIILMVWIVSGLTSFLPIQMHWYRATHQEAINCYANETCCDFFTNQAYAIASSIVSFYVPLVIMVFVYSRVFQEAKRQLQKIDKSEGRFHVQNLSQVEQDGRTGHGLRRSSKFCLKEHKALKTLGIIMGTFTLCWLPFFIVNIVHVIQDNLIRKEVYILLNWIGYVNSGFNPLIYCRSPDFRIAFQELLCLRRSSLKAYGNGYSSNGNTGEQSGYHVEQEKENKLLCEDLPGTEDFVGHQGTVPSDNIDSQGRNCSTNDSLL
# APJ antagonist – APJ receptor antagonism; P35414; CHO-K1 APJ beta-arrestin complementation, luminescence; inhibition, % at 20 µM; hit rate 0.32% among 330,000; AID 2521;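 active means inhibition above about 40% at 20 µM, limit read from the data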;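 further: cells challenged with 10 nM apelin-13 agonist together with compound; plate controls were apelin-13 plus DMSO wells for no effect and DMSO wells lacking apelin-13 for full effect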
# CXCR6 inh – blocks human CXCR6 beta-arrestin recruitment; CHO-K1 PathHunter CXCR6 beta-arrestin, luminescence; AID 602244; O00574; hit rate 0.36% among 360,000; inhibition, % at 20 µM; in the data active means inhibition above about 34%, passing the limit was not always enough;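 further: antagonist mode with CXCL16 agonist at 10 nM final; 0% = 10 nM CXCL16 with DMSO and 100% = unstimulated wells without agonist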
# Target sequence (O00574 whole entry, looked up): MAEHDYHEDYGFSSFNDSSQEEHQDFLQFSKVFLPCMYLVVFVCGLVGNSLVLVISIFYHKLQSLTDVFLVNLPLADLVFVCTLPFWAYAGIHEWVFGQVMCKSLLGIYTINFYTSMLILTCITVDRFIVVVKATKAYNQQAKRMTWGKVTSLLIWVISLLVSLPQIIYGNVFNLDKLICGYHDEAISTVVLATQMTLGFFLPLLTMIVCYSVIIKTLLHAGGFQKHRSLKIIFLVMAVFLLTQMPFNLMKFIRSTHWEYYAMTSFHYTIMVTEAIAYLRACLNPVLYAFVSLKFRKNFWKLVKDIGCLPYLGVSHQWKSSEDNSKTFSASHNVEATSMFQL
# APJ ag – activates the human apelin receptor APJ; CHO-K1 APJ PathHunter beta-arrestin, luminescence; 0% DMSO wells, 100% apelin; activation, % at 20 µM; hit rate 0.11% among 330,000; P35414;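 active means activation more than six SD over the plate average, tested at 20 µM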;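 further: 0% = DMSO alone and 100% = apelin-13 at 10 nM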
#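 assay system = CHO-K1 APJ beta-arrestin complementation cell line | input = cell density 1000 per well | dosing = compound 20 µM once, DMSO 1% | timing = compound 90 min 25 °C, reagent 1 h | measured by = luminescence from split beta-galactosidase complementation, Galacton Star/Emerald II substrate | read-out basis = APJ agonist activity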
# EBI2 conf – EBI2 (human) antagonism, single concentration confirmation; shares compounds with EBI2 antag; EBI2 beta-arrestin luminescence, 7a,25-OHC antagonism; inhibition, % at 5 µM; hit rate 29% among 2,400; AID 651997;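 active means inhibition of at least 50%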
# EBI2 agonist – EBI2 agonism counter-screen. shares compounds with EBI2 antag. EBI2-expressing cells, agonist mode, luminescence, 60 min; 0% vehicle, 100% 7α,25-dihydroxycholesterol control. activation, % at 5 µM. 2,400 tested, under 10 active. AID 652000;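 active means activation of at least 50%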
# bGal cs – counter-screen for EBI2 antagonists: E. coli beta-galactosidase inhibition | shares compounds with EBI2 antag | purified beta-galactosidase, luminescent Galacton Star, 15 min | inhibition, % at 5 µM | hit rate 1% among 2,400 | AID 652176;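 active means replicate-average signal at least 3 plate SD below neutral wells, shown as high inhibition, flagging enzyme-inhibiting false positives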;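 further: 0% = DMSO wells with enzyme and 100% = wells lacking enzyme; higher means stronger loss of beta-gal luminescence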
# * marks the source's active call; other numbers are inactive results; nt = not tested or not shown.
SMILES,CCR6 antagonist,EBI2 antag,Beta2AR agonist,APJ antagonist,CXCR6 inh,APJ ag,EBI2 conf,EBI2 agonist,bGal cs
COc1ccc(N2CCN(C(=O)c3cc4cc(Cl)ccc4[nH]3)CC2)cc1,-4.1,75.4*,-0.7,-24.5,-8.3,0.0,58.7*,1.8,6.0
CCCCOc1ccc(C(=O)N/C(=C/C=C/c2ccccc2)C(=O)NCCCO)cc1,10.3,2.1,-7.2,15.7,2.2,-3.8,nt,nt,nt
CC(OC(=O)[C@@H](NC(=O)OCc1ccccc1)C(C)C)C(=O)Nc1ccc(N2CCOCC2)cc1 (some centres undefined),5.8,-22.0,8.4,nt,-0.2,nt,nt,nt,nt
O=C(COc1ccc(Br)cc1)N1CCN(S(=O)(=O)/C=C/c2ccccc2)CC1,11.7,92.5*,-6.7,-1.4,-8.9,-1.5,85.6*,1.2,5.2
COc1ccc(OCCN2CCC(C(=O)NC(c3ccc(F)cc3)c3ncccc3C)CC2)cc1 (centres undefined),nt,45.5*,nt,nt,-3.3,nt,11.7,-1.1,-4.5
CCOC(=O)N1CCN(C(=O)c2ccc3c(=O)n(Cc4ccccc4)c(=S)[nH]c3c2)CC1,10.3,2.3,-1.3,12.5,17.2,-2.8,nt,nt,nt
O=C(COc1cccnc1[N+](=O)[O-])Nc1ccccc1Sc1ccccc1,5.0,47.6*,-12.4,4.0,4.9,-1.6,32.4,0.4,6.5
Cc1ccc(O)c(N=Cc2cc(Cc3ccccc3)cc([N+](=O)[O-])c2O)c1,29.0,-7.9,24.0,-12.6,24.8,-0.7,nt,nt,nt
CCc1ccc(N2CC(C(=O)Nc3ccc(S(=O)(=O)NCC4CCCO4)cc3)CC2=O)cc1 (centres undefined),0.1,60.5*,1.0,6.5,4.9,-2.0,64.5*,-1.6,-16.8
Cc1ccc(/C=C/C(=O)Nc2ccc(O)c3c(=O)cc(-c4ccccc4Cl)oc23)cc1,7.9,43.7*,5.3,6.6,4.9,-2.9,26.8,-0.2,6.8
Nc1ncnc2c1ncn2[C@@H]1O[C@H](C(=O)NCc2ccc(OC(F)(F)F)cc2)[C@@H](O)[C@H]1O,nt,-12.7,nt,nt,-6.8,nt,nt,nt,nt
CCc1ccc(/C=N/NC(=S)NCCc2ccccc2)cc1,12.6,56.9*,3.9,13.7,0.6,-4.7,36.0,0.0,-10.6
O=C(CCCn1c(=O)[nH]c2ccsc2c1=O)Nc1ccc(F)cc1,5.8,-0.4,19.1,8.7,-3.2,-4.8,nt,nt,nt
CCCCCCn1c(=O)n2n(c1=O)C[C@]1(OC(=O)NC3CCCC3)CN(S(=O)(=O)c3ccc(C)cc3)C[C@]1(O)C2,nt,9.8,nt,nt,5.2,nt,nt,nt,nt
CC(C)(C)c1ccc(C(=O)NCc2ccc(Cl)cc2)cc1,5.4,53.4*,2.4,-3.8,2.0,-1.0,33.6,1.1,6.3
COc1cccc(OC)c1CN1CCCC(C(=O)c2ccccc2SC)C1 (centres undefined),-2.6,4.2,2.5,11.8,-6.5,-3.6,nt,nt,nt
Cc1ccc(-n2nc3c(N4CCC(C(=O)NCCc5ccco5)CC4)nnc(C)c3c2C)cc1,23.4,3.4,12.6,2.0,15.6,-1.1,nt,nt,nt
O=C1c2cccc3cccc(c23)C(=O)N1CCN1CCN(CC(O)COc2ccc3ccccc3c2)CC1 (centres undefined),-0.8,48.8*,5.4,9.6,-1.7,-3.3,19.0,-0.2,3.6
O=C(CCc1nc2ccccc2c(=O)[nH]1)NNC(=O)COc1ccc(Br)cc1,16.1,59.2*,-3.2,13.7,0.6,-2.8,39.1,0.3,-7.3
COC(=O)c1[nH]c2cc(OC)ccc2c1NC(=O)CN1CCN(c2cccc(C)c2)C(C)C1 (centres undefined),10.4,72.5*,11.9,-10.0,6.9,-7.5,69.7*,-1.5,-7.3
O=C(/C=C/c1cccs1)N1CCN(Cc2ccc3c(c2)OCO3)CC1,3.8,64.3*,-17.1,-9.6,9.3,5.1,43.8,-0.7,-13.1
Cc1ccc(C)c(N2CCN(C(=O)c3ccc4nsnc4c3)CC2)c1,11.4,47.1*,-3.2,-8.3,7.2,-4.5,12.6,-0.4,-4.5
O=C(CCc1ccccc1)Nc1ccc2ccccc2n1,3.9,72.4*,0.4,5.8,1.4,-3.7,49.7,-0.8,-9.4
CN(C)c1ccc(/C=N/NC(=S)NCc2ccccc2)cc1,11.0,48.9*,-15.0,3.8,0.2,7.8,28.1,0.6,4.2
COc1cc(NC(=O)c2cc3nc(C4CC4)cc(C(F)(F)F)n3n2)c(OC)cc1Cl,7.9,37.6*,7.2,-9.8,4.0,-1.6,7.1,-1.4,-11.4
SMILES,CCR6 antagonist,EBI2 antag,Beta2AR agonist,APJ antagonist,CXCR6 inh,APJ ag,EBI2 conf,EBI2 agonist,bGal cs
COc1ccc(/C=C/C(=O)c2ccc3c4c(cccc24)CC3)cc1OC,21.5,1.7,2.5,14.0,4.6,-0.2,nt,nt,nt
CC(C(=O)N1CCN=C1c1ccccc1)N1C(=O)c2ccccc2C1=O (centres undefined),1.4,-14.1,-1.6,-4.7,-2.3,0.7,nt,nt,nt
Cc1ccc(Nc2ccc([N+](=O)[O-])ccc2=O)cc1,6.0,35.0,15.0,-8.7,-0.5,9.5,nt,nt,nt
COc1ccc(OCC(O)COc2ccc(OC)cc2)cc1,-7.8,71.5*,-3.0,4.9,-12.6,1.9,60.2*,1.2,7.8
CC(C)NC(=O)C1CCN(C(=O)c2ccc(-c3ccccc3)cc2)CC1,18.3,44.0*,0.0,5.5,-3.4,-5.3,41.9,-1.5,-20.2
CCOC(=O)[C@]12CCC=C1N(CCC1=CCCCC1)C(=O)[C@H](CC(=O)NCc1cccs1)C2,nt,-3.2,nt,nt,2.6,nt,nt,nt,nt
CN1C(=O)c2ccc(C(=O)Nc3ccc4c(c3)OCO4)cc2C1=O,-8.8,44.8*,4.0,8.4,3.6,3.3,-0.7,0.2,-10.6
COc1ccc(CCNC(=O)COc2ccc(N(C)S(=O)(=O)c3ccc(Cl)cc3)cc2)cc1,7.0,63.0*,4.8,nt,9.3,nt,34.3,-1.0,-14.2
O=C(c1ccc(Cl)cc1)C1CCN(C(=O)C2CC2)CC1,5.0,4.4,-1.7,5.1,5.0,2.5,nt,nt,nt
CC(C)CC(=O)N1CCN(C(=O)c2cccc(F)c2)CC1,-16.3,-3.6,4.6,10.4,-3.7,-0.3,nt,nt,nt
CN1CC(=O)N(CC(=O)Nc2ccc(OCc3ccccc3)cc2)C1=O,-6.9,-5.5,-5.7,-2.5,1.2,-1.9,nt,nt,nt
Nc1nc(Cl)cc(N2CCC(c3cc(-c4ccc(Cl)cc4Cl)n[nH]3)CC2)n1,-8.0,45.5*,-1.6,2.5,-7.4,4.4,14.4,-1.1,-15.2
O=C(COC(=O)c1ccc(Cl)c([N+](=O)[O-])c1)NC1CCCC1,1.0,-6.3,9.9,18.6,-5.9,-3.7,nt,nt,nt
S=C(Nc1ccccc1)Nc1ccc2cn[nH]c2c1,-8.3,3.0,-4.1,-1.8,-8.1,2.3,nt,nt,nt
Cc1ccc(S(=O)(=O)N2CCN(C(=O)CSc3ccc(Cl)cc3)CC2)cc1,15.2,92.2*,-6.9,-8.8,11.1,-1.6,68.3*,0.2,7.0
